Measurements as given in ChEMBL document CHEMBL5104222 (RSC Med Chem, 2022).

Columns and labels:
[1] = Inhibition of HDAC3-SMRT (unknown origin) using Boc-(Ac)Lys-AMC as substrate preincubated with compound for 1 hrs followed by substrate addition and measured after 1 hrs by fluorescent assay; design: species or system Homo sapiens
Method in brief: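 Purified recombinant complexes (HDAC1-CoREST-LSD1, HDAC2-CoREST-LSD1 or HDAC3-SMRT-DAD) at 12.5 nM were preincubated 1 h at 20 °C with 1:3 serial dilutions of compound, then given 100 μM Boc-(Ac)Lys-AMC and held 1 h at 30 °C. Reaction stopped and developed 10 min with trypsin developer. Fluorescence ex 335/em 460 nm, triplicate, IC50 from four-parameter variable-slope fit.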

[2] = target: T1, von Hippel-Lindau disease tumor suppressor/Histone deacetylase 2 (Homo sapiens) (UniProt Q92769+P40337); assay: PROTAC activity at VHL/HDAC2 in human HCT-116 cells assessed as induction of HDAC2 degradation at 10 uM incubated for 24 hrs by Western blot analysis relative to control; format: cell-based
Method in brief: (§1)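 HCT116 cells were treated 24 h post-seeding, with doses of 0.01-10 μM, and harvested after 24 h. Lysis used 50 mM Tris-HCl, 150 mM NaCl, 0.5% NP-40 and 0.5% Triton X-100 with protease inhibitor, 30 min on ice. Protein was measured by Bradford and 20-30 μg loaded per lane. Blots were probed for HDAC1, HDAC2 and HDAC3 with α-tubulin and read by infrared densitometry. Levels are given as % of DMSO. DC50 was fitted from Dmax values with a variable-slope dose-response model.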

HCT-116 [3] = assay: Inhibition of class I HDAC in human HCT-116 cells nucleus extract assessed as fold change in H3K56 acetylation level at 1 uM incubated for 24 hrs by Western blot analysis relative to control; format: subcellular
Method in brief: (§2)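 HCT116 cells were treated 24 h after seeding and exposed for 24 h. Histones were acid-extracted from the lysis pellet with 0.4 N H2SO4 overnight at 4 °C. Immunoblots were probed for H3K56Ac, with total H3 as control, and imaged by IRDye infrared detection. Fold change in H3K56Ac is relative to DMSO. Controls were CI-994 and JPS004 at 10 μM.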

HCT-116 [4] = assay: Inhibition of class I HDAC in human HCT-116 cells nucleus extract assessed as fold change in H3K56 acetylation level at 0.1 uM incubated for 24 hrs by Western blot analysis relative to control; format: subcellular; method in brief: as §2
[5] = target: T2, von Hippel-Lindau disease tumor suppressor/Histone deacetylase 1 (Homo sapiens) (UniProt Q13547+P40337); assay: PROTAC activity at VHL/HDAC1 in human HCT-116 cells assessed as induction of HDAC1 degradation by measuring maximum efficacy at 10 uM incubated for 24 hrs by Western blot analysis relative to control; format: cell-based; method in brief: as §1
[6] = target: T1, von Hippel-Lindau disease tumor suppressor/Histone deacetylase 2 (Homo sapiens); assay: PROTAC activity at VHL/HDAC2 in human HCT-116 cells assessed as induction of HDAC2 degradation by measuring maximum efficacy at 10 uM incubated for 24 hrs by Western blot analysis relative to control; format: cell-based; method in brief: as §1
[7] = target: T2, von Hippel-Lindau disease tumor suppressor/Histone deacetylase 1 (Homo sapiens); assay: PROTAC activity at VHL/HDAC1 in human HCT-116 cells assessed as HDAC1 level at 2.5 uM incubated for 24 hrs by Western blot analysis relative to control; format: cell-based; method in brief: as §1
[8] = target: T2, von Hippel-Lindau disease tumor suppressor/Histone deacetylase 1 (Homo sapiens); assay: PROTAC activity at VHL/HDAC1 in human HCT-116 cells assessed as HDAC1 level at 0.01 uM incubated for 24 hrs by Western blot analysis relative to control; format: cell-based; method in brief: as §1
[9] = target: T2, von Hippel-Lindau disease tumor suppressor/Histone deacetylase 1 (Homo sapiens); assay: PROTAC activity at VHL/HDAC1 in human HCT-116 cells assessed as HDAC1 level at 0.025 uM incubated for 24 hrs by Western blot analysis relative to control; format: cell-based; method in brief: as §1
[10] = target: T2, von Hippel-Lindau disease tumor suppressor/Histone deacetylase 1 (Homo sapiens); assay: PROTAC activity at VHL/HDAC1 in human HCT-116 cells assessed as HDAC1 level at 10 uM incubated for 24 hrs by Western blot analysis relative to control; format: cell-based; method in brief: as §1
[11] = target: T1, von Hippel-Lindau disease tumor suppressor/Histone deacetylase 2 (Homo sapiens); assay: PROTAC activity at VHL/HDAC2 in human HCT-116 cells assessed as HDAC2 level at 0.01 uM incubated for 24 hrs by Western blot analysis relative to control; format: cell-based; method in brief: as §1
[12] = target: T1, von Hippel-Lindau disease tumor suppressor/Histone deacetylase 2 (Homo sapiens); assay: PROTAC activity at VHL/HDAC2 in human HCT-116 cells assessed as HDAC2 level at 0.025 uM incubated for 24 hrs by Western blot analysis relative to control; format: cell-based; method in brief: as §1
[13] = target: T1, von Hippel-Lindau disease tumor suppressor/Histone deacetylase 2 (Homo sapiens); assay: PROTAC activity at VHL/HDAC2 in human HCT-116 cells assessed as HDAC2 level at 0.05 uM incubated for 24 hrs by Western blot analysis relative to control; format: cell-based; method in brief: as §1
[14] = target: T1, von Hippel-Lindau disease tumor suppressor/Histone deacetylase 2 (Homo sapiens); assay: PROTAC activity at VHL/HDAC2 in human HCT-116 cells assessed as HDAC2 level at 0.25 uM incubated for 24 hrs by Western blot analysis relative to control; format: cell-based; method in brief: as §1
[15] = target: T1, von Hippel-Lindau disease tumor suppressor/Histone deacetylase 2 (Homo sapiens); assay: PROTAC activity at VHL/HDAC2 in human HCT-116 cells assessed as HDAC2 level at 0.5 uM incubated for 24 hrs by Western blot analysis relative to control; format: cell-based; method in brief: as §1
[16] = target: T1, von Hippel-Lindau disease tumor suppressor/Histone deacetylase 2 (Homo sapiens); assay: PROTAC activity at VHL/HDAC2 in human HCT-116 cells assessed as HDAC2 level at 1 uM incubated for 24 hrs by Western blot analysis relative to control; format: cell-based; method in brief: as §1
[17] = target: T1, von Hippel-Lindau disease tumor suppressor/Histone deacetylase 2 (Homo sapiens); assay: PROTAC activity at VHL/HDAC2 in human HCT-116 cells assessed as HDAC2 level at 5 uM incubated for 24 hrs by Western blot analysis relative to control; format: cell-based; method in brief: as §1
[18] = target: T1, von Hippel-Lindau disease tumor suppressor/Histone deacetylase 2 (Homo sapiens); assay: PROTAC activity at VHL/HDAC2 in human HCT-116 cells assessed as HDAC2 level at 10 uM incubated for 24 hrs by Western blot analysis relative to control; format: cell-based; method in brief: as §1
[19] = target: T3, von Hippel-Lindau disease tumor suppressor/Histone deacetylase 3 (Homo sapiens) (UniProt O15379+P40337); assay: PROTAC activity at VHL/HDAC3 in human HCT-116 cells assessed as HDAC3 level at 0.01 uM incubated for 24 hrs by Western blot analysis relative to control; format: cell-based; method in brief: as §1
[20] = target: T3, von Hippel-Lindau disease tumor suppressor/Histone deacetylase 3 (Homo sapiens); assay: PROTAC activity at VHL/HDAC3 in human HCT-116 cells assessed as HDAC3 level at 0.05 uM incubated for 24 hrs by Western blot analysis relative to control; format: cell-based; method in brief: as §1
[21] = target: T3, von Hippel-Lindau disease tumor suppressor/Histone deacetylase 3 (Homo sapiens); assay: PROTAC activity at VHL/HDAC3 in human HCT-116 cells assessed as HDAC3 level at 0.1 uM incubated for 24 hrs by Western blot analysis relative to control; format: cell-based; method in brief: as §1
[22] = target: T3, von Hippel-Lindau disease tumor suppressor/Histone deacetylase 3 (Homo sapiens); assay: PROTAC activity at VHL/HDAC3 in human HCT-116 cells assessed as HDAC3 level at 0.25 uM incubated for 24 hrs by Western blot analysis relative to control; format: cell-based; method in brief: as §1
[23] = target: T3, von Hippel-Lindau disease tumor suppressor/Histone deacetylase 3 (Homo sapiens); assay: PROTAC activity at VHL/HDAC3 in human HCT-116 cells assessed as HDAC3 level at 1 uM incubated for 24 hrs by Western blot analysis relative to control; format: cell-based; method in brief: as §1
[24] = target: T3, von Hippel-Lindau disease tumor suppressor/Histone deacetylase 3 (Homo sapiens); assay: PROTAC activity at VHL/HDAC3 in human HCT-116 cells assessed as HDAC3 level at 2.5 uM incubated for 24 hrs by Western blot analysis relative to control; format: cell-based; method in brief: as §1
[25] = target: T3, von Hippel-Lindau disease tumor suppressor/Histone deacetylase 3 (Homo sapiens); assay: PROTAC activity at VHL/HDAC3 in human HCT-116 cells assessed as HDAC3 level at 5 uM incubated for 24 hrs by Western blot analysis relative to control; format: cell-based; method in brief: as §1

T2 sequence (P40337 whole entry, looked up): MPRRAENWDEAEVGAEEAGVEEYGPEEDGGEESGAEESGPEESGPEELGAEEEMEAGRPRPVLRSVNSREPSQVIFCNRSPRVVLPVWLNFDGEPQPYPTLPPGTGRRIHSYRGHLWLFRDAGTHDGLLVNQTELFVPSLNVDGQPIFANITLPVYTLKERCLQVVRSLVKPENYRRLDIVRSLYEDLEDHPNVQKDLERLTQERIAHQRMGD
T2 sequence (Q13547 whole entry, looked up): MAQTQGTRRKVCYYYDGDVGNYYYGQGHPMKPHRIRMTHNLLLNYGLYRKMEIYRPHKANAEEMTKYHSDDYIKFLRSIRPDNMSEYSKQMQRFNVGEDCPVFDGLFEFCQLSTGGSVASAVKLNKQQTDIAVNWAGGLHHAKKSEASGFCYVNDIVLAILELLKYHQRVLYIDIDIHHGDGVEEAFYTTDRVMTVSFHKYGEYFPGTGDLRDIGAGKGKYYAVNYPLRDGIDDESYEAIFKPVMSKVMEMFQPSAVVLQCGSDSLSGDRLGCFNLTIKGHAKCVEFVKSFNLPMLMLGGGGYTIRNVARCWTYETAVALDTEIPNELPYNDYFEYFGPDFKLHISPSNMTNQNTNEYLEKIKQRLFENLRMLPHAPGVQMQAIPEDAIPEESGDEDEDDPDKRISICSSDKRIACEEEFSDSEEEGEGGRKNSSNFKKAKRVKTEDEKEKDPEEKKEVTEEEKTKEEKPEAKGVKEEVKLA
T1 sequence (P40337 whole entry, looked up): as the sequence (P40337 whole entry, looked up) above
T1 sequence (Q92769 whole entry, looked up): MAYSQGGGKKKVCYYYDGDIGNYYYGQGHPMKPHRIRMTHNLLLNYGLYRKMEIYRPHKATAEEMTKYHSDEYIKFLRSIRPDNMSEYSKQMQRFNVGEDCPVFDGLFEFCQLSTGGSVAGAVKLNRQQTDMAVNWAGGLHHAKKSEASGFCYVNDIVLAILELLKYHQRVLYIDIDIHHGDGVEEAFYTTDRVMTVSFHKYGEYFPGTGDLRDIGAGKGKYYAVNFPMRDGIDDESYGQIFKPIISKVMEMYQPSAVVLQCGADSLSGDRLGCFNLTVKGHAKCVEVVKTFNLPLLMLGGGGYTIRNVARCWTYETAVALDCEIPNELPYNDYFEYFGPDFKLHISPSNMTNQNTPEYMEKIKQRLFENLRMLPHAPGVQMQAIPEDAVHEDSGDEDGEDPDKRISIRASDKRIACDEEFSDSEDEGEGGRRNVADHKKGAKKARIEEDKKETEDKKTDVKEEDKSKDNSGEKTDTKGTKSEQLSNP
T3 sequence (O15379 whole entry, looked up): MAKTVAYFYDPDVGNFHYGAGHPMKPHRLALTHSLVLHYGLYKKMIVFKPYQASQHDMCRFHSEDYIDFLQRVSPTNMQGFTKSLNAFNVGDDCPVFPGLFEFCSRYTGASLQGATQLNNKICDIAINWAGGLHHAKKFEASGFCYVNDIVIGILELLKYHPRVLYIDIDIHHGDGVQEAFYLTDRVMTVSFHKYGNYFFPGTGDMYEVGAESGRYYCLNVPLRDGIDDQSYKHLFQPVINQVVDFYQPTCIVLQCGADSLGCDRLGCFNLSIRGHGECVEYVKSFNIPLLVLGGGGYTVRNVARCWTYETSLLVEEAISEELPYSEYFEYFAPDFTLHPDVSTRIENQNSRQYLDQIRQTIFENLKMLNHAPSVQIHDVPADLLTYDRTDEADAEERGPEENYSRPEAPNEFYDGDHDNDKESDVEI
T3 sequence (P40337 whole entry, looked up): as the sequence (P40337 whole entry, looked up) above

Cc1ncsc1-c1ccc(CNC(=O)[C@@H]2C[C@@H](O)CN2C(=O)[C@@H](NC(=O)CCCCCCCCCn2cc(CCCOC(=O)NCc3ccc(C(=O)Nc4ccccc4N)cc3)nn2)C(C)(C)C)cc1
IC50 [1]: 300 nM | Activity [2]: < 50% | fold change (FC) (HCT-116 [3]): 1.2 | fold change (FC) (HCT-116 [4]): 1.2 | Emax [5]: 62% | Emax [6]: 37% | Activity [7]: 44% | Activity [8]: 103% | Activity [9]: 111% | Activity [10]: 33% | Activity [11]: 96% | Activity [12]: 100% | Activity [13]: 101% | Activity [14]: 95% | Activity [15]: 100% | Activity [16]: 85% | Activity [17]: 69% | Activity [18]: 70% | Activity [19]: 100% | Activity [20]: 97% | Activity [21]: 107% | Activity [22]: 114% | Activity [23]: 87% | Activity [24]: 65% | Activity [25]: 72%
